According to ChEMBL document CHEMBL3407461 (J Med Chem, 2014):

Columns and labels:
[1] = biological target: T1, Adenosine receptor A1 (Homo sapiens) (UniProt P30542); test: Displacement of [3H]R-PIA from human recombinant A1 adenosine receptor expressed in CHO cells at 10 uM after 60 mins by liquid scintillation counting; format: cell-based
T1 sequence (whole entry): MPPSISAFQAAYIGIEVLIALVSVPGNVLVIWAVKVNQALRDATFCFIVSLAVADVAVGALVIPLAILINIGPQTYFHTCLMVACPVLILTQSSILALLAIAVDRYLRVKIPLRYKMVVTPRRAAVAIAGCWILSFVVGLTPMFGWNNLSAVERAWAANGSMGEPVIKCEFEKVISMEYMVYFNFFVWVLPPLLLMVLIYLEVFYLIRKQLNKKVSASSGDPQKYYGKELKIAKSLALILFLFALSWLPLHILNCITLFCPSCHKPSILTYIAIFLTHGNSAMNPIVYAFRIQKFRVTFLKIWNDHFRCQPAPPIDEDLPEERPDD

[2] = biological target: Adenosine receptor A2a (Homo sapiens) (UniProt P29274); test: Displacement of [3H]CGS21680 from human recombinant A2A adenosine receptor expressed in HEK293 cells at 10 uM after 60 mins by liquid scintillation counting; format: cell-based
[3] = biological target: Adenosine receptor A2a (Mus musculus) (UniProt Q60613); test: Displacement of [3H]CGS21680 from mouse A2A adenosine receptor expressed in HEK293 cells at 10 uM after 60 mins by liquid scintillation counting; format: cell-based
Mus musculus [4] = test: Antinociceptive activity in chronic constriction injury neutropathic pain CD-1 mouse model assessed as time for peak protection at 3 umol/kg, po; format: functional
Method in brief: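 Male CD-1 mice (25−30 g), chronic constriction injury of left sciatic nerve (Bennett model) under isoflurane. Dosed by gavage (3 μmol/kg, 0.2 mL) at peak mechano-allodynia on day 7; vehicle 10% DMSO in 0.5% methylcellulose. Paw withdrawal threshold (g) measured on the ipsilateral hind paw from 30 min to 5 h post dose. Expressed as % reversal, mean ± SEM over n animals.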

Mus musculus [5] = test: Antinociceptive activity in chronic constriction injury neutropathic pain CD-1 mouse model assessed as maximum protection on ipsilateral hind paw at 3 umol/kg, po after 30 mins to 5 hrs post dose relative to control; format: functional; conditions: CD-1, po
hERG (KCNH2) = hERG (KCNH2) (Homo sapiens, UniProt Q12809); test: Inhibition of human ERG at 10 uM by PDSP screening
[6] = biological target: T2, Adenosine receptor A1 (Mus musculus) (UniProt Q60612); test: Displacement of [125I]I-AB-MECA from mouse A1 adenosine receptor expressed in HEK293 cells at 10 uM after 60 mins by liquid scintillation counting
T2 sequence (whole entry): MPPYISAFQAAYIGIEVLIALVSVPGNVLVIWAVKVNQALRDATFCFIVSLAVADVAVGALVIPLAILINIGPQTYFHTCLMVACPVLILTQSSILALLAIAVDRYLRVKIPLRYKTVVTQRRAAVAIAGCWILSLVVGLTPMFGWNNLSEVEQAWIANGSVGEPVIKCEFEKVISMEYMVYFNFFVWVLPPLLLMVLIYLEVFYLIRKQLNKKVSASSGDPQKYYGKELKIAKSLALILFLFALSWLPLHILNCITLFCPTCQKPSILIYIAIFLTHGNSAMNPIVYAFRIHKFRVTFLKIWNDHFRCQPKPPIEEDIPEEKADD

Mus musculus [7] = test: Antinociceptive activity in chronic constriction injury neutropathic pain CD-1 mouse model at 3 umol/kg, po after 3 hrs post dose relative to control; format: functional
[8] = biological target: Voltage-gated inwardly rectifying potassium channel KCNH2 (Homo sapiens, UniProt Q12809); test: Inhibition of human ERG by PDSP screening
[9] = biological target: T3, Adenosine receptor A3 (Mus musculus) (UniProt Q61618); test: Agonist activity at mouse A3 adenosine receptor expressed in HEK293 cells assessed as inhibition of forskolin-stimulated cAMP production after 15 mins relative to control; format: functional, cell-based
T3 sequence (whole entry): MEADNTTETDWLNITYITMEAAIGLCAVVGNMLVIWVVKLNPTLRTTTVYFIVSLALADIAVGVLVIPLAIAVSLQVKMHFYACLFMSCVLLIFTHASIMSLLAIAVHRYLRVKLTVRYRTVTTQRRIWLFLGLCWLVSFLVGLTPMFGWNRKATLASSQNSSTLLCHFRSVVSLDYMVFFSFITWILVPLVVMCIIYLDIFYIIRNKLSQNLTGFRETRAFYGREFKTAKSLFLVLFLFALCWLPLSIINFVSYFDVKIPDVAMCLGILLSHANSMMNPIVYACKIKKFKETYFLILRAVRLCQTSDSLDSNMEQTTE
Method in brief: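 2 × 10^5 cells/tube, coincubated with forskolin 10 μM plus ligand for 15 min at 37 °C with shaking. Stopped with HCl. cAMP in supernatant measured by competitive binding.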

CHO = test: Selectivity ratio of Ki for mouse A3 adenosine receptor expressed in HEK293 cells to Ki for human recombinant A3 adenosine receptor expressed in CHO cells; format: cell-based
Cytochrome P450 1A2 = biological target: T4, Cytochrome P450 1A2 (Homo sapiens, UniProt P05177); test: Inhibition of CYP1A2 in human microsomes preincubated for 5 mins before substrate addition measured after 10 mins by LC/MS/MS analysis; format: ADME
T4 sequence (P05177 whole entry): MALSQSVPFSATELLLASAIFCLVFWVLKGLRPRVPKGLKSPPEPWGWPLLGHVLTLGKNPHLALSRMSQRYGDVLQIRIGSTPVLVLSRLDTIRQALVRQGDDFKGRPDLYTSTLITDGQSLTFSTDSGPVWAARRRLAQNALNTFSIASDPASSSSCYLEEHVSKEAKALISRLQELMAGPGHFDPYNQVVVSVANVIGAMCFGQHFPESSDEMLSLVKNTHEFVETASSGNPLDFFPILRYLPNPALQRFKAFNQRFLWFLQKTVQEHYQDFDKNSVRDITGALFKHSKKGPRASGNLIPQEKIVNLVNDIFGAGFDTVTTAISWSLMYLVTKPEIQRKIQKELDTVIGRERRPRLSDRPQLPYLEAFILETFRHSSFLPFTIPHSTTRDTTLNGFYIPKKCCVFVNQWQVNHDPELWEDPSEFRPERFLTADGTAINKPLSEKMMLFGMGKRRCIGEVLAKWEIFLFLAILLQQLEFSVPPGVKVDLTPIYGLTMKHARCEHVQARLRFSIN

Cytochrome P450 2C9 = Cytochrome P450 2C9 (Homo sapiens, UniProt P11712); test: Inhibition of CYP2C9 in human microsomes preincubated for 5 mins before substrate addition measured after 10 mins by LC/MS/MS analysis; format: ADME
Cytochrome P450 2C19 = Cytochrome P450 2C19 (Homo sapiens, UniProt P33261); test: Inhibition of CYP2C19 in human microsomes preincubated for 5 mins before substrate addition measured after 10 mins by LC/MS/MS analysis; format: ADME
Cytochrome P450 2D6 = Cytochrome P450 2D6 (Homo sapiens, UniProt P10635); test: Inhibition of CYP2D6 in human microsomes preincubated for 5 mins before substrate addition measured after 10 mins by LC/MS/MS analysis; format: ADME
Cytochrome P450 3A4 = Cytochrome P450 3A4 (Homo sapiens, UniProt P08684); test: Inhibition of CYP3A4 in human microsomes preincubated for 5 mins before substrate addition measured after 10 mins by LC/MS/MS analysis; format: ADME
Liver microsome = test: Intrinsic clearance in human liver microsomes assessed per mg protein at 100 uM by LC-MS/MS analysis; format: ADME
[10] = Permeability across apical to basolateral side of human Caco2 cells expressing P-gp; format: ADME, cell-based; conditions: caco-2

Adenosine receptor A2a (Mus musculus), sequence (Q60613 whole entry): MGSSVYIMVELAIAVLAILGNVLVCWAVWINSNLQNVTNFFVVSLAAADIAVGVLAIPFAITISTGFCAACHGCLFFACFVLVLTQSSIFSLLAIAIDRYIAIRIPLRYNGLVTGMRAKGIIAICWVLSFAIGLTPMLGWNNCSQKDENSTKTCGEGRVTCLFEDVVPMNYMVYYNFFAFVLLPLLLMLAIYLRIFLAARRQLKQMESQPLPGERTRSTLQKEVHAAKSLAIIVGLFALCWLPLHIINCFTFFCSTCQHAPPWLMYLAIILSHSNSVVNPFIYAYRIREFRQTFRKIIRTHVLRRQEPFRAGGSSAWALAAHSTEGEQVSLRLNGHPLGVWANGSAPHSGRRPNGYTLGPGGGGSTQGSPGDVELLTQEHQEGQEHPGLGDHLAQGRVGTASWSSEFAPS
Adenosine receptor A2a (Homo sapiens), sequence (P29274 whole entry): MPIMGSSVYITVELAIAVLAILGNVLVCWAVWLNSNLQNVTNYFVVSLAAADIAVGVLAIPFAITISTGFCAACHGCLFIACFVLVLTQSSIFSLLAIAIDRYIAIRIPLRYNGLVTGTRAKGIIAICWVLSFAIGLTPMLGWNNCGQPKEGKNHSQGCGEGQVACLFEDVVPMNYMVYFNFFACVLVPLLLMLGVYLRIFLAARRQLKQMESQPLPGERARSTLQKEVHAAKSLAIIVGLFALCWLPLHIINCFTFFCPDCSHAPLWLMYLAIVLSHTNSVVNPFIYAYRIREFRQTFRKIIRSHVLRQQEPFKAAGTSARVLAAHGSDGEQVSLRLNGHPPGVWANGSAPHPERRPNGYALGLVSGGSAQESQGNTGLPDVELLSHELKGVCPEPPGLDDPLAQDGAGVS
Cytochrome P450 2D6, sequence (P10635 whole entry): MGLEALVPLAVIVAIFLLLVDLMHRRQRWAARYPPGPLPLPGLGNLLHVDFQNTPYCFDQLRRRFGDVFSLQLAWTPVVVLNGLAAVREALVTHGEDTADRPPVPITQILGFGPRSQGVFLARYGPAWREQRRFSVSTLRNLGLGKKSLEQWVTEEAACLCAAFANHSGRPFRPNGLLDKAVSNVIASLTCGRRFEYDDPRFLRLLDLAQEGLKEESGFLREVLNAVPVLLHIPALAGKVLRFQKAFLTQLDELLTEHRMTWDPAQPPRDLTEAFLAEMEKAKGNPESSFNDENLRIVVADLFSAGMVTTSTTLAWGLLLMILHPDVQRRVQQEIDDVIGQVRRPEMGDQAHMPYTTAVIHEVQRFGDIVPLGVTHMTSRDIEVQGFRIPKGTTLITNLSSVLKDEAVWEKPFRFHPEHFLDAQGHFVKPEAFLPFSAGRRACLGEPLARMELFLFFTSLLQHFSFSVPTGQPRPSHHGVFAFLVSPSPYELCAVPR
Voltage-gated inwardly rectifying potassium channel KCNH2, sequence (Q12809 whole entry): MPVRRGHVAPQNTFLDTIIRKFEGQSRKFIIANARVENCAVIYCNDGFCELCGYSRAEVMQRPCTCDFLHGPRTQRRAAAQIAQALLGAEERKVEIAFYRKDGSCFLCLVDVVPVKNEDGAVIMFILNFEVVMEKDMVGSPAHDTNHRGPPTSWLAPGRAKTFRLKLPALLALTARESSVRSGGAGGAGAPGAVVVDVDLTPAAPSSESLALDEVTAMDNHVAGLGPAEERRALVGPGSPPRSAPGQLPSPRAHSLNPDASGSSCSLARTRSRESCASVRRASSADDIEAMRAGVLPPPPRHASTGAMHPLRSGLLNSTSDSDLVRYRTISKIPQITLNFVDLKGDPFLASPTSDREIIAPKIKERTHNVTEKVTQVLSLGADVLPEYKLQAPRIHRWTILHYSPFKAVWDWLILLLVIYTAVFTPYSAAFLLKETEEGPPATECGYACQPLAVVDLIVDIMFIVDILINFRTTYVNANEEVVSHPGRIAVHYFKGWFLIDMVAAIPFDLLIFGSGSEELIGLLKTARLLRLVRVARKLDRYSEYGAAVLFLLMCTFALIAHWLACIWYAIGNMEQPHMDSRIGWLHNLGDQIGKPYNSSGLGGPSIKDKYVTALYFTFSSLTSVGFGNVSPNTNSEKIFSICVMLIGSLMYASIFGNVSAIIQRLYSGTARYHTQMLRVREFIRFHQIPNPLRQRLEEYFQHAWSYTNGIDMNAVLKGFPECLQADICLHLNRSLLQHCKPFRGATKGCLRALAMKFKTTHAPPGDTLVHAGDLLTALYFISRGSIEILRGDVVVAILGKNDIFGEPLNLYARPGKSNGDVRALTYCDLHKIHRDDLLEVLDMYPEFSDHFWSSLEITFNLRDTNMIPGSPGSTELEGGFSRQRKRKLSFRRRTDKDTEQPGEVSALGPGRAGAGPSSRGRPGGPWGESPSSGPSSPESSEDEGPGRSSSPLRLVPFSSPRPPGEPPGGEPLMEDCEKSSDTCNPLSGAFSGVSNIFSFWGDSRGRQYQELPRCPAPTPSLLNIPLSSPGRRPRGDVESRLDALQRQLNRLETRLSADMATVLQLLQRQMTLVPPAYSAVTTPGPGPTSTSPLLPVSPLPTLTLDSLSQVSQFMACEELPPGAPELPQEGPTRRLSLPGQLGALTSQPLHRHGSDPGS
hERG (KCNH2), sequence (Q12809 whole entry): as above
Cytochrome P450 3A4, sequence (P08684 whole entry): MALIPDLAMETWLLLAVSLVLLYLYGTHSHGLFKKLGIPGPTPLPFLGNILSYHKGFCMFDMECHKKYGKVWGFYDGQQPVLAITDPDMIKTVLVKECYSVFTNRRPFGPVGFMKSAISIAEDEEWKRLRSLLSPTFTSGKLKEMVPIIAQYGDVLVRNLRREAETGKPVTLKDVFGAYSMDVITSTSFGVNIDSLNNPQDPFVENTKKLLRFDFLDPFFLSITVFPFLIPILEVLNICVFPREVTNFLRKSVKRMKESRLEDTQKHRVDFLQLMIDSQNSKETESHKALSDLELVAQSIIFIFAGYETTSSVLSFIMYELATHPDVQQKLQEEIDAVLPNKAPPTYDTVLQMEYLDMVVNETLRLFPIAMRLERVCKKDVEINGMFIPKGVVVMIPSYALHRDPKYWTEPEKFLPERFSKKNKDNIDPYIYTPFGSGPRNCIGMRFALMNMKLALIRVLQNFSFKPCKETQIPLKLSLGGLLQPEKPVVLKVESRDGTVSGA
Cytochrome P450 2C19, sequence (P33261 whole entry): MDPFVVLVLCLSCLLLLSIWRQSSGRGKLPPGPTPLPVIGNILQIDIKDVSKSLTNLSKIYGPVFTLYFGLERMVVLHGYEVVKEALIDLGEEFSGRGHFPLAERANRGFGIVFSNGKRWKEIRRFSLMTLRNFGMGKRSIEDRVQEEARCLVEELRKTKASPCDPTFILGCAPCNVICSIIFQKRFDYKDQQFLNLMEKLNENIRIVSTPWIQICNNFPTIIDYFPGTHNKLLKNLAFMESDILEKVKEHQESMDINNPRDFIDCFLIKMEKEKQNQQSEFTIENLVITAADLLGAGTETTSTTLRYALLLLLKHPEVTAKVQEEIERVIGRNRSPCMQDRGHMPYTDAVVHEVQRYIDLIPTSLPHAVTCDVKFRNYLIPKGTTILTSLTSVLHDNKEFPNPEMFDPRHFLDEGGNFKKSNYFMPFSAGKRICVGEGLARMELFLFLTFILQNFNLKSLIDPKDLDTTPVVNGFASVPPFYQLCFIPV

SMILES	inhibition [1] [%]	inhibition [2] [%]	Time (Mus musculus [4]) [h]	Emax at 3 µmol/kg (Mus musculus [5]) [%]	Activity (Mus musculus [7]) [%]	other results
CNC(=O)[C@@]12C[C@@H]1[C@@H](n1cnc3c(NC)nc(C#Cc4cnn(C)c4)nc31)[C@H](O)[C@@H]2O	35	12	1	87.3	–	inhibition [3]: 16%; inhibition at 10 µM (hERG (KCNH2)): 28%; inhibition [6]: 72%
CNC(=O)[C@@]12C[C@@H]1[C@@H](n1cnc3c(NC)nc(C#Cc4ccccn4)nc31)[C@H](O)[C@@H]2O	13	–	0.5	31.8	0	–
CNC(=O)[C@@]12C[C@@H]1[C@@H](n1cnc3c(NC)nc(C#Cc4cccc(F)c4)nc31)[C@H](O)[C@@H]2O	14	–	1	46.3	12.4	–
CNC(=O)[C@@]12C[C@@H]1[C@@H](n1cnc3c(NCc4cccc(Cl)c4)nc(C#Cc4ccc(F)c(F)c4)nc31)[C@H](O)[C@@H]2O	–	–	1	–	23.7	IC50 [8]: 12.2 µM; inhibition [6]: 16%
CNC(=O)[C@@]12C[C@@H]1[C@@H](n1cnc3c(NC)nc(C#Cc4cccs4)nc31)[C@H](O)[C@@H]2O	25	20	1	100	–	inhibition [3]: 3%; Imax [9]: 28%; inhibition [6]: 47%
CNC(=O)[C@@]12C[C@@H]1[C@@H](n1cnc3c(NC)nc(C#Cc4ccc(F)cc4)nc31)[C@H](O)[C@@H]2O	27	–	1	72	10.4	Ratio Ki (CHO): > 30
CNC(=O)[C@@]12C[C@@H]1[C@@H](n1cnc3c(NC)nc(C#Cc4nccs4)nc31)[C@H](O)[C@@H]2O	31	8	1	53.2	12.7	–
CNC(=O)[C@@]12C[C@@H]1[C@@H](n1cnc3c(NC)nc(C#Cc4ccc(-c5ccccc5)cc4)nc31)[C@H](O)[C@@H]2O	18	21	1	57.7	14.3	–
CNC(=O)[C@@]12C[C@@H]1[C@@H](n1cnc3c(NC)nc(C#CC4CC4)nc31)[C@H](O)[C@@H]2O	38	15	1	54.6	19.1	–
CNC(=O)[C@H]1O[C@@H](n2cnc3c(NCc4cccc(I)c4)ncnc32)[C@H](O)[C@@H]1O [IB-MECA]	–	–	1	94.1	38.7	–
CNC(=O)[C@@]12C[C@@H]1[C@@H](n1cnc3c(NC)nc(C#Cc4ccccc4)nc31)[C@H](O)[C@@H]2O	18	–	0.5	44.1	5	–
CNC(=O)[C@@]12C[C@@H]1[C@@H](n1cnc3c(NC)nc(C#Cc4ccccc4F)nc31)[C@H](O)[C@@H]2O	20	–	0.5	56	9.8	–
CNC(=O)[C@@]12C[C@@H]1[C@@H](n1cnc3c(NC)nc(C#Cc4cnccn4)nc31)[C@H](O)[C@@H]2O	37	25	1	100	–	inhibition [3]: 12%; Imax [9]: 30%; IC50 (Cytochrome P450 1A2): > 10 µM; IC50 (Cytochrome P450 2C9): > 10 µM; IC50 (Cytochrome P450 2C19): > 10 µM; IC50 (Cytochrome P450 2D6): > 10 µM; IC50 (Cytochrome P450 3A4): > 10 µM; CLH (Liver microsome): 2.99 µL/min; permeability [10]: impermeable
CNC(=O)[C@@]12C[C@@H]1[C@@H](n1cnc3c(NC)nc(C#Cc4ccc(Cl)cc4)nc31)[C@H](O)[C@@H]2O	13	–	0.5	40.4	4.6	–
CNC(=O)[C@@]12C[C@@H]1[C@@H](n1cnc3c(NC)nc(C#Cc4ccccc4Cl)nc31)[C@H](O)[C@@H]2O	22	–	0.5	27.5	10.6	Ratio Ki (CHO): > 30
